Target: Histone deacetylase
Test: Inhibitory concentration against human histone deacetylase
Type: protein assay
Details: not given

In order of rising IC50:
1. O=C(CCCCCCS)Nc1nc2ccccc2s1  0.34 µM
2. CNC(=O)C(=O)CCCCCCC(=O)Nc1ccccc1  0.34 µM
3. O=CN(O)CCCCCCCC(=O)Nc1ccccc1  2.8 µM

Work on C#CCNCCCCCC(=O)Nc1ccccc1 yielded an IC50 greater than 100 µM.
O=C(CO)NCCCCCC(=O)Nc1ccccc1 gave an IC50 greater than 100 µM.
In the case of CSCCCCCCC(=O)Nc1ccccc1, the IC50 is reported as greater than 100 µM.
O=C(CCCCCCS(=O)(=O)NO)Nc1ccccc1 gave an IC50 greater than 100 µM.
NCC(=O)NCCCCCC(=O)Nc1ccccc1 showed an IC50 greater than 100 µM.
C#CCN(CC#C)CCCCCC(=O)Nc1ccccc1 gave an IC50 greater than 100 µM.

Same assay, conditions: read-out: IC50

In order of rising IC50:
1. O=C(CCCCCCS)Nc1cccc(-c2ccccc2)c1  0.075 µM
2. O=C(NCCCCCCS)c1ccc2ccccc2c1  0.085 µM
3. O=C(NCCCCCCS)c1cc2ccccc2[nH]1  0.1 µM
4. O=C(CCCCCCS)Nc1cccnc1  0.11 µM
5. O=C(CCCCCCS)Nc1nc(-c2ccccc2)cs1  0.17 µM
6. O=C(CCCCCCS)Nc1cccc(Oc2ccccc2)c1  0.21 µM
7. O=C(NCCCCCCS)c1ccccc1  0.36 µM
8. CN(C)c1ccc(C(=O)NCCCCCCS)cc1  0.61 µM
9. O=C(CCCCCCS)Nc1ccc(Oc2ccccc2)cc1  0.62 µM
10. O=C(CCCCCCS)Nc1ccc(-c2ccccc2)cc1  1.1 µM
11. CN(C)c1ccc(NC(=O)CCCCCCS)cc1  1.2 µM
12. SCCCCCCOc1ccccc1  11 µM

Tested on: not listed separately
Test: Effective Concentration of compound to inhibit the growth of human RXF-631L cells
Type: functional, cell-based
Details: not given

With CC(C)C(=O)SCCCCCCC(=O)Nc1nc(-c2ccccc2)cs1 the EC50 was 2.4 µM.

Tested on: NCI-H460
Test: Inhibition of human lung cancer NCI-H460 cell growth
Type: functional, cell-based
Details: not given
Procedure, shortened: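 Cells seeded at 1500/well, 37 °C; after 24 h exposed to compounds at various concentrations in 10% FBS RPMI-1640, 37 °C, 5% CO₂, 48 h. Stained with 0.5 mg/mL methylene blue, room temperature, 30 min; dye dissolved in 3% aqueous HCl, absorbance at 660 nm. EC₅₀ reported as mean of at least two experiments.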

First: O=C(CCCCCCSSCCCCCCC(=O)Nc1ccccc1)Nc1ccccc1
Second: CCCC(=O)SCCCCCCC(=O)Nc1ccccc1
The EC50 of the first is higher: greater than 50 µM for the first, 22 µM for the second.

Going from CC(C)(C)C(=O)SCCCCCCC(=O)Nc1ccccc1 to CC(=O)SCCCCCCC(=O)Nc1ccccc1, the EC50 falls from greater than 50 µM to 36 µM. The second is the more potent here.

CCC(=O)SCCCCCCC(=O)Nc1ccccc1 and O=C(CCCCCCSC(=O)C1CC1)Nc1ccccc1 are within 1.5-fold of each other in EC50: 28 µM for the first, 27 µM for the second.

First: CC(C)C(=O)SCCCCCCNC(=O)c1ccc2ccccc2c1
Second: CC(C)C(=O)SCCCCCCNC(=O)c1cc2ccccc2o1
The EC50 of the first is 2.9-fold higher: 12 µM for the first, 4.1 µM for the second.

CC(C)C(=O)SCCCCCCC(=O)Nc1nc2ccccc2s1 and CC(C)C(=O)SCCCCCCC(=O)Nc1cnc2ccccc2c1 are within 1.5-fold of each other in EC50: 9.5 µM for the first, 8 µM for the second.

Going from CC(C)C(=O)SCCCCCCC(=O)Nc1cccc(-c2ccccc2)c1 to CC(C)C(=O)SCCCCCCC(=O)Nc1cccc(Oc2ccccc2)c1, the EC50 rises from 2.8 µM to 25 µM (8.9-fold). The first is the more potent here.

O=C(CCCCCCSC(=O)C1CCCC1)Nc1ccccc1 and CC(C)(C)C(=O)OCSCCCCCCC(=O)Nc1ccccc1 are within 1.5-fold of each other in EC50: 21 µM for the first, 25 µM for the second.

First: CC(C)C(=O)SCCCCCCNC(=O)c1cc2ccccc2[nH]1
Second: CC(C)C(=O)SCCCCCCC(=O)Nc1cccnc1
The EC50 of the first is 4.1-fold higher: 12 µM for the first, 2.9 µM for the second. The second is the more potent here.

In the case of O=C(CCCCCCSC(=O)c1ccc([N+](=O)[O-])cc1)Nc1ccccc1, the EC50 is reported as 24 µM.

Target: Histone deacetylase (Homo sapiens) (UniProt Q13547+O15379+Q9UBN7+Q92769+Q9UQL6+Q8WUI4+Q9BY41+Q96DB2+P56524+Q9UKV0+Q969S8)
Details: at 100 µM

In order of falling inhibition:
1. CC(=O)SCCCCCCC(=O)Nc1ccccc1  85%
2. C#CCNCCCCCC(=O)Nc1ccccc1  14%
3. O=C(CCCCCCS(=O)(=O)NO)Nc1ccccc1  14%
4. CSCCCCCCC(=O)Nc1ccccc1  11%
5. C#CCN(CC#C)CCCCCC(=O)Nc1ccccc1  0%
